The results in this text go back to ChEMBL document CHEMBL2331506, “Design, synthesis, antiviral and cytostatic evaluation of novel isoxazolidine nucleotide analogues with a carbamoyl linker” (Bioorg Med Chem, 2013).

In series [1] the test system is Influenza A virus. Nature of the series: Antiviral activity against Influenza A virus H3N2 infected in dog MDCK cells assessed as reduction of virus-induced cytopathogenicity at 250 uM. The class given is functional, organism-based. The gist of the method: (§1)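 Confluent cell monolayers were infected with 100 CCID50 of virus while exposed to varying compound concentrations. Cytopathicity was scored once it was complete in untreated infected controls. EC50 was taken as the concentration that reduced virus-induced cytopathogenicity by 50%.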
On the technique in general: Cytopathic effects are the visible damage that an infection or toxin causes in cultured cells.

Series [2] has as its system Human alphaherpesvirus 1. Nature of the series: Antiviral activity against Herpes simplex virus 1 KOS infected in human HEL cells assessed as reduction of virus-induced cytopathogenicity at 250 uM. Type of series: functional, organism-based. The gist of the method: (§2)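 Confluent monolayers (HEL fibroblasts, Vero, or HeLa cells as listed) were infected with 100 CCID50 of virus in the presence of varying compound concentrations. Virus-induced cytopathicity or plaque formation was scored once cytopathicity was complete in untreated infected controls. EC50 was taken as the concentration reducing cytopathogenicity or plaque formation by 50%.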

Series [3] has as its system Respiratory syncytial virus. Put plainly: Antiviral activity against Respiratory syncytial virus long infected in human HeLa cells assessed as reduction of virus-induced cytopathogenicity at 250 uM. The class given is functional, organism-based. The essentials: as §2
The next series concerns Vero. Put plainly: Cytotoxicity against african green monkey Vero cells assessed as alteration of cell morphology up to 100 uM by microscopic analysis. The class given is cell-based. Conditions: chlorocebus sabaeus. The gist of the method: (§3)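 Uninfected host-cell cultures were exposed to compound and examined by microscopy. Cytotoxicity was expressed as the minimum cytotoxic concentration (MCC) causing a microscopically detectable alteration of normal cell morphology.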

The next series has as its system Sindbis virus. Put plainly: Antiviral activity against Sindbis virus infected in african green monkey Vero cells assessed as reduction of virus-induced cytopathogenicity at 250 uM. Type of series: functional, organism-based. The gist of the method: as §2
The test system of series [4] is Human immunodeficiency virus 2. Nature of the series: Antiviral activity against Human immunodeficiency virus 2 ROD infected in human CEM cells assessed as reduction of virus-induced giant cell formation at 250 uM after 4 to 5 days. Type of series: functional, organism-based. Conditions: CCRF-CEM. The gist of the method: (§4)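 CEM cells at 3 × 10^5 cells/mL were infected with HIV at 100 CCID50 per mL in the presence of compound dilutions. They were held 4–5 days at 37 °C in humidified CO2. Syncytium (giant cell) formation was scored microscopically, and EC50 was taken as the concentration inhibiting giant cell formation by 50%.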

For the next series, the system named is MDCK. Nature of the series: Cytotoxicity against dog MDCK cells assessed as alteration of cell morphology up to 100 uM by microscopic analysis. Type of series: cell-based, Canis lupus familiaris. The gist of the method:
as §3

In series [5] the test system is Mammalian orthoreovirus 1. Put plainly: Antiviral activity against Reovirus 1 infected in african green monkey Vero cells assessed as reduction of virus-induced cytopathogenicity at 250 uM. The class given is functional, organism-based. The gist of the method: as §2
Another series has as its system Human respirovirus 3. Put plainly: Antiviral activity against Parainfluenza virus 3 infected in african green monkey Vero cells assessed as reduction of virus-induced cytopathogenicity at 250 uM. Type of series: functional, organism-based. The essentials: as §2
The next series has as its system Feline coronavirus. Put plainly: Antiviral activity against Feline coronavirus infected in cat CRFK cells assessed as reduction of virus-induced cytopathogenicity at 250 uM. Type of series: functional, organism-based.
In another series the test system is Felid alphaherpesvirus 1. Nature of the series: Antiviral activity against Feline herpes virus infected in cat CRFK cells assessed as reduction of virus-induced cytopathogenicity at 250 uM. The class given is functional, organism-based.
The test system of series [6] is Human immunodeficiency virus 1. Nature of the series: Antiviral activity against Human immunodeficiency virus 1 3B infected in human CEM cells assessed as reduction of virus-induced giant cell formation at 250 uM after 4 to 5 days. Type of series: functional, organism-based. Conditions: CCRF-CEM. The essentials:
as §4

Series [7] has as its system Vesicular stomatitis virus. Nature of the series: Antiviral activity against Vesicular stomatitis virus infected in human HeLa cells assessed as reduction of virus-induced cytopathogenicity at 250 uM. The class given is functional, organism-based. The gist of the method: as §1
In another series the test system is Influenza B virus. Nature of the series: Antiviral activity against Influenza B virus infected in dog MDCK cells assessed as reduction of virus-induced cytopathogenicity at 250 uM. The class given is functional, organism-based. The essentials:
as §1

A further series relates to Punta Toro virus. Nature of the series: Antiviral activity against Punta Toro virus infected in african green monkey Vero cells assessed as reduction of virus-induced cytopathogenicity at 250 uM. Type of series: functional, organism-based. The essentials: as §2
For a further series, the system named is HeLa. Nature of the series: Cytotoxicity against human HeLa cells assessed as alteration of cell morphology up to 100 uM by microscopic analysis. The class given is cell-based. The gist of the method: as §3
Another series relates to Coxsackievirus B4. Put plainly: Antiviral activity against Coxsackievirus B4 infected in african green monkey Vero cells assessed as reduction of virus-induced cytopathogenicity at 250 uM. Type of series: functional, organism-based. The essentials:
as §2

The next series concerns HEL. Put plainly: Cytotoxicity against human HEL cells assessed as alteration of cell morphology up to 100 uM by microscopic analysis. The class given is cell-based. The gist of the method:
as §3

The nature of series [8]: Cytotoxicity against cat CRFK cells assessed as alteration of cell morphology up to 100 uM by microscopic analysis. The class given is cell-based, Felis catus. The essentials:
as §3

Series [9] has as its system Vesicular stomatitis virus. Nature of the series: Antiviral activity against Vesicular stomatitis virus infected in human HEL cells assessed as reduction of virus-induced cytopathogenicity at 250 uM. The class given is functional, organism-based. The gist of the method: as §1
The subject of series [10] is Human alphaherpesvirus 1. Nature of the series: Antiviral activity against thymidine kinase-deficient, ACV-resistant Herpes simplex virus 1 KOS infected in human HEL cells assessed as reduction of virus-induced cytopathogenicity at 250 uM. The class given is functional, organism-based. The gist of the method: as §1
A further series relates to Human alphaherpesvirus 2. Put plainly: Antiviral activity against Herpes simplex virus 2 G infected in human HEL cells assessed as reduction of virus-induced cytopathogenicity at 250 uM. Type of series: functional, organism-based. Conditions: strain G. The essentials:
as §2

Series [11] has as its system Influenza A virus. Put plainly: Antiviral activity against Influenza A virus H1N1 infected in dog MDCK cells assessed as reduction of virus-induced cytopathogenicity at 250 uM. The class given is functional, organism-based. The essentials:
as §1

Calls of active or inactive are those of the source. The rule behind the calls is not given here.

Consider `CCOP(=O)(OCC)[C@@H]1C[C@H](C(=O)Nc2ccc(C#N)cc2)ON1C` (mixture of isomers), for which the inhibition entry (with Influenza A virus [1]; with Human alphaherpesvirus 1 [2]; in series [3]; in the series with Sindbis virus; in [4]; in series [5]) was “inactive” each time. In addition, the inhibition result (in the series on Human respirovirus 3; in the series with Feline coronavirus; in the series with Felid alphaherpesvirus 1; in series [6]; in [7]; with Influenza B virus) was “inactive” throughout. The inhibition entry (in the series on Punta Toro virus; in the series on Coxsackievirus B4; in series [9]; with Human alphaherpesvirus 1 [10]; with Human alphaherpesvirus 2; in the series with Influenza A virus [11]) was “inactive” in each case. Further, the Activity entry (in the series on Vero; in the series on MDCK; with HeLa; in the series on HEL; in [8]) was “Non-toxic” throughout.

Regarding `CCOP(=O)(OCC)[C@H]1C[C@H](C(=O)Nc2ccccc2C(C)=O)ON1C` (mixture of isomers), the inhibition entry (with Influenza A virus [1]; with Human alphaherpesvirus 1 [2]; in series [3]; with Sindbis virus; in [4]; in [5]) was “inactive” each time. Moreover, the inhibition result (in the series on Human respirovirus 3; with Feline coronavirus; in the series with Felid alphaherpesvirus 1; in series [6]; in series [7]; with Influenza B virus) was “inactive” throughout. For the same compound, the inhibition entry (with Punta Toro virus; in the series with Coxsackievirus B4; in [9]; in the series with Human alphaherpesvirus 1 [10]; in the series with Human alphaherpesvirus 2; in the series on Influenza A virus [11]) was “inactive” in each case. For the same compound, the Activity entry (in the series on Vero; in the series on MDCK; in the series on HeLa; in the series with HEL; in series [8]) was “Non-toxic” each time.

Take `CCOP(=O)(OCC)[C@@H]1C[C@H](C(=O)Nc2ccccc2C(C)=O)ON1C` (mixture of isomers): the inhibition result (with Influenza A virus [1]; with Human alphaherpesvirus 1 [2]; in series [3]; with Sindbis virus; in [4]; in series [5]) was “inactive” in each case. The inhibition result (in the series on Human respirovirus 3; with Feline coronavirus; in the series on Felid alphaherpesvirus 1; in series [6]; in series [7]; in the series with Influenza B virus) was “inactive” each time. In addition, the inhibition entry (in the series with Punta Toro virus; with Coxsackievirus B4; in series [9]; in the series with Human alphaherpesvirus 1 [10]; in the series with Human alphaherpesvirus 2; in the series with Influenza A virus [11]) was “inactive” in each case. Besides, the Activity result (in the series on Vero; in the series on MDCK; with HeLa; with HEL; in series [8]) was “Non-toxic” throughout.

As for `CCOP(=O)(OCC)[C@H]1C[C@H](C(=O)Nc2cccc(C(C)=O)c2)ON1C` (mixture of isomers), the inhibition result (in the series with Influenza A virus [1]; in the series on Human alphaherpesvirus 1 [2]; in [3]; in the series with Sindbis virus; in series [4]; in [5]) was “inactive” throughout. Besides, the inhibition result (in the series on Human respirovirus 3; with Feline coronavirus; with Felid alphaherpesvirus 1; in [6]; in [7]; in the series on Influenza B virus) was “inactive” each time. Moreover, the inhibition entry (in the series on Punta Toro virus; in the series on Coxsackievirus B4; in series [9]; in the series on Human alphaherpesvirus 1 [10]; in the series on Human alphaherpesvirus 2; with Influenza A virus [11]) was “inactive” each time. Moreover, the Activity entry (in the series with Vero; in the series with MDCK; in the series with HeLa; in the series with HEL; in [8]) was “Non-toxic” in each case.

Take `CCOP(=O)(OCC)[C@@H]1C[C@H](C(=O)Nc2cccc(C)c2)ON1C` (mixture of isomers): the inhibition entry (in the series on Influenza A virus [1]; in the series with Human alphaherpesvirus 1 [2]; in [3]; in the series with Sindbis virus; in [4]; in series [5]) was “inactive” each time. Also, the inhibition entry (with Human respirovirus 3; in the series with Feline coronavirus; with Felid alphaherpesvirus 1; in [6]; in [7]; in the series on Influenza B virus) was “inactive” in each case. Also, the inhibition result (in the series with Punta Toro virus; in the series on Coxsackievirus B4; in series [9]; with Human alphaherpesvirus 1 [10]; in the series with Human alphaherpesvirus 2; in the series on Influenza A virus [11]) was “inactive” each time. Further, the Activity result (in the series with Vero; in the series with MDCK; in the series on HeLa; in the series with HEL; in series [8]) was “Non-toxic” throughout.

Take `CCOP(=O)(OCC)[C@@H]1C[C@H](C(=O)Nc2ccc(C)cc2)ON1C` (mixture of isomers): the inhibition result (in the series on Influenza A virus [1]; with Human alphaherpesvirus 1 [2]; in series [3]; in the series with Sindbis virus; in series [4]; in series [5]) was “inactive” each time. Also, the inhibition entry (with Human respirovirus 3; in the series on Feline coronavirus; in the series with Felid alphaherpesvirus 1; in series [6]; in series [7]; in the series with Influenza B virus) was “inactive” in each case. Also, the inhibition result (in the series on Punta Toro virus; in the series on Coxsackievirus B4; in [9]; in the series on Human alphaherpesvirus 1 [10]; in the series with Human alphaherpesvirus 2; in the series on Influenza A virus [11]) was “inactive” in each case. In addition, the Activity result (in the series on Vero; in the series on MDCK; in the series with HeLa; in the series on HEL; in series [8]) was “Non-toxic” in each case.
